This is one part of a sample in which hits are shown more often than they occur.
T cruzi HTS – inhibitors of intracellular Trypanosoma cruzi | intracellular Trypanosoma cruzi in host cells, plate reader | activity score (inhibition), % at 5.01 µM | hit rate 4.9% among 22,000; in the data active = activity score above about 55%; inconclusive = no clear call, values can overlap the other calls;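 also: parasites and compound incubated about four days before reading; 0% = median of neutral control wells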
INS-1E ATP HTS – preserves ATP levels in cytokine-treated INS-1E cells | INS-1E cytokine-induced death, ATP luminescence, 48 h; normalised: neutral wells 0, positive control 100 | protection from cytokine-induced ATP loss, % at 10 µM | hit rate 0.1% among 20,000 | AID 488910;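 active = mean replicate protection from cytokine-induced ATP loss at least 50% and at least 75% of replicates each reaching 50%; inconclusive = meets only one of the two criteria, mean or replicate share; inactive = fails both the mean and replicate share criteria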
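Assay system – rat INS-1E insulinoma cell line · Quantity – 8000 cells per well · Buffer or medium – RPMI without phenol red, 5% FBS · Schedule – 48 h co-treatment, 10 min post-lysis read · Technique – luminescent ATP assay (CellTiter-Glo)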
YB-1 expr inh – YB-1 expression inhibition. AID 434959. hit rate 0.37% among 30,000. delta delta Cp (YB-1 minus CDIP) (no concentration beside the values). U2OS, qRT-PCR YB-1 vs CDIP delta delta Cp, 16 h; stronger effect = higher value; zero = DMSO, each unit about twofold;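 active = delta delta Cp rounded down to an integer at or above 3, about 3 SD of DMSO wells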;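 also: higher means less YB-1 transcript or more CDIP transcript relative to DMSO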
* = called active by the depositor; ? = inconclusive; . = no result shown.

SMILES	T cruzi HTS	INS-1E ATP HTS	YB-1 expr inh
Cc1noc(C)c1NC(=O)Nc1cccc2c1O[C@H](CN(C)Cc1ccc(Oc3ccccc3)cc1)[C@H](C)CN([C@H](C)CO)C2=O	-8.0	-18.6	0.0379
Cc1noc(C)c1NC(=O)N(C)C[C@@H]1Oc2ccc(NC(=O)CCCCCC(=O)Nc3ccccc3N)cc2C(=O)N([C@@H](C)CO)C[C@@H]1C	-23.3	-1.9	0.0732
Cc1cc(C)c(C2=NON3N(C(=O)c4cccs4)c4ccccc4N23)c(C)c1	.	.	0.273
Cc1ccc(S(=O)(=O)Nc2ccc3c(c2)CC(=O)N([C@@H](C)CO)C[C@@H](C)[C@@H](CN(C)Cc2ccc(-c4ccccc4)cc2)O3)cc1	71.2*	-8.8	0.214
C[C@@H]1CN([C@@H](C)CO)C(=O)Cc2cc(NS(=O)(=O)c3ccc(Cl)cc3)ccc2O[C@@H]1CN(C)S(=O)(=O)c1ccccc1	46.9	9.7	0.179
Cc1ccc(S(=O)(=O)Nc2ccc3c(c2)CC(=O)N([C@H](C)CO)C[C@@H](C)[C@H](CN(C)Cc2ccc(-c4ccccc4)cc2)O3)cc1	54.3	-15.7	-0.189
C[C@H](CO)N1C[C@H](C)[C@H](CN(C)S(=O)(=O)c2ccc(F)cc2)Oc2ncc(-c3cccc(C(F)(F)F)c3)cc2C1=O	88.7*	.	-0.0637
C[C@@H]1CN([C@@H](C)CO)C(=O)c2cc(NS(=O)(=O)c3cn(C)cn3)ccc2O[C@H]1CN(C)CC1CC1	-4.1	2.3	-0.24
CC(C)NC(=O)Nc1cccc2c1O[C@@H](CN(C)Cc1ccc(Oc3ccccc3)cc1)[C@H](C)CN([C@H](C)CO)C2=O	56.9*	-7.0	-0.186
C[C@H]1CN([C@@H](C)CO)C(=O)Cc2cc(NC(=O)Nc3ccc(C(F)(F)F)cc3)ccc2O[C@H]1CN(C)S(=O)(=O)c1ccc(Cl)cc1	52.0	-23.2	0.00434
Cc1noc(C)c1S(=O)(=O)Nc1ccc2c(c1)C(=O)N([C@H](C)CO)C[C@@H](C)[C@H](CN(C)Cc1ccc(C(=O)Nc3ccccc3N)cc1)O2	51.7	-7.0	0.0703
C[C@H]1CN([C@@H](C)CO)C(=O)Cc2cc(NS(=O)(=O)c3ccc(F)cc3)ccc2O[C@@H]1CN(C)Cc1ccccc1	28.7	-2.5	0.0167
C[C@@H]1CN([C@@H](C)CO)C(=O)c2cccc(NC(=O)Nc3ccc(F)cc3)c2O[C@H]1CN(C)CC1CCCCC1	9.5	-24.9	0.142
C[C@H](CO)N1C[C@H](C)[C@H](CN(C)Cc2ccc(Cl)c(Cl)c2)Oc2ccc(NS(C)(=O)=O)cc2CC1=O	15.5	3.2	-0.278
Cc1noc(C)c1S(=O)(=O)Nc1ccc2c(c1)CC(=O)N([C@H](C)CO)C[C@@H](C)[C@H](CN(C)Cc1ccc(Oc3ccccc3)cc1)O2	69.4*	-7.2	-0.243
C[C@H]1CN([C@@H](C)CO)C(=O)c2cccc(NC(=O)Nc3ccc(C(F)(F)F)cc3)c2O[C@H]1CN(C)Cc1ccc(C(F)(F)F)cc1	63.1*	-55.3	-0.163
COc1ccc(S(=O)(=O)Nc2ccc3c(c2)C(=O)N([C@H](C)CO)C[C@@H](C)[C@@H](CN(C)S(C)(=O)=O)O3)cc1	-19.7	4.5	0.41
COc1ccc(/C=N/NC(=O)c2ccccc2O)cc1	-17.5	-29.5	0.361
C[C@H](CO)N1C[C@H](C)[C@@H](CN(C)Cc2ccc(-c3ccccc3)cc2)Oc2ccc(NC(=O)Nc3ccc(F)cc3)cc2C1=O	10.2	-6.8	-0.059
C[C@H]1CN([C@@H](C)CO)C(=O)c2cc(NC(=O)Nc3ccc(F)cc3)ccc2O[C@H]1CN(C)Cc1ccc(-c2ccccc2)cc1	64.9*	-40.9	0.237
Cc1ccc(S(=O)(=O)N(C)C[C@H]2Oc3ccc(NS(=O)(=O)c4ccc(Cl)cc4)cc3CC(=O)N([C@H](C)CO)C[C@H]2C)cc1	77.9*	-18.7	0.551
Cc1ccc(S(=O)(=O)Nc2ccc3c(c2)CC(=O)N([C@@H](C)CO)C[C@@H](C)[C@@H](CN(C)S(=O)(=O)c2ccc(Cl)cc2)O3)cc1	62.4*	1.1	-0.0617
C[C@H](CO)N1C[C@H](C)[C@H](CN(C)Cc2ccc(-c3ccccc3)cc2)Oc2c(NC(=O)c3ccncc3)cccc2C1=O	67.8*	-11.7	-0.218
C[C@H](CO)N1C[C@H](C)[C@@H](CN(C)Cc2ccc(Oc3ccccc3)cc2)Oc2c(NC(=O)Nc3ccc4c(c3)OCO4)cccc2C1=O	27.5	-45.7	0.819
CC(C)NC(=O)Nc1cccc2c1O[C@H](CN(C)Cc1ccc(Oc3ccccc3)cc1)[C@H](C)CN([C@@H](C)CO)C2=O	-0.6	-22.3	0.48
SMILES	T cruzi HTS	INS-1E ATP HTS	YB-1 expr inh
Cc1ccc(S(=O)(=O)Nc2ccc3c(c2)CC(=O)N([C@H](C)CO)C[C@H](C)[C@H](CN(C)S(=O)(=O)c2ccc(Cl)cc2)O3)cc1	12.4	-4.4	-0.174
Cc1noc(C)c1NC(=O)N(C)C[C@H]1Oc2c(cccc2N(C)C)C(=O)N([C@@H](C)CO)C[C@H]1C	-20.0	8.2	-0.0953
O=S(=O)(N[C@H]1CCN(Cc2cccc(OCCO)c2)C1)c1cccc2cccnc12	.	.	-0.339
Cc1ccc(S(=O)(=O)N(C)C[C@H]2Oc3ccc(NS(=O)(=O)c4ccc(F)cc4)cc3CC(=O)N([C@H](C)CO)C[C@H]2C)cc1	62.6*	-3.8	-0.112
C[C@H](CO)N1C[C@H](C)[C@H](CN(C)CC2CCCCC2)Oc2ccc(NC(=O)CCCN(C)C)cc2C1=O	-5.7	2.2	17.6*
C[C@@H]1CN([C@@H](C)CO)C(=O)c2cccc(NC(=O)Nc3ccccc3)c2O[C@@H]1CN(C)Cc1ccc(Oc2ccccc2)cc1	-16.4	-43.6	0.255
COc1ccc(S(=O)(=O)N(C)C[C@H]2Oc3ccc(NS(=O)(=O)c4ccc(Cl)cc4)cc3CC(=O)N([C@@H](C)CO)C[C@H]2C)cc1	62.3*	-6.1	-0.278
C[C@H](CO)N1C[C@H](C)[C@H](CN(C)Cc2ccc(Oc3ccccc3)cc2)Oc2c(NC(=O)Nc3cccc4ccccc34)cccc2C1=O	65.6*	-59.2	0.0342
C[C@@H]1CN([C@@H](C)CO)C(=O)c2cccc(NC(=O)c3ccncc3)c2O[C@H]1CN(C)Cc1ccc(C(=O)O)cc1	-23.0	11.4	0.73
Cc1ccc(S(=O)(=O)N(C)C[C@H]2Oc3ccc(NS(=O)(=O)c4ccc(Cl)cc4)cc3CC(=O)N([C@@H](C)CO)C[C@H]2C)cc1	?	-17.7	-0.117
C[C@@H]1CN([C@H](C)CO)C(=O)c2cc(NC(=O)Nc3ccc(C(F)(F)F)cc3)ccc2O[C@@H]1CN(C)CC1CCCCC1	48.1	-6.5	0.111
C[C@H]1CN([C@@H](C)CO)C(=O)Cc2cc(NS(=O)(=O)c3ccc(F)cc3)ccc2O[C@H]1CN(C)Cc1ccc(Cl)c(Cl)c1	40.2	-15.3	-0.157

Screening results from PubChem BioAssay.
